In ChEMBL document CHEMBL4024754, “Development of Potent, Protease-Resistant Agonists of the Parathyroid Hormone Receptor with Broad β Residue Distribution” (J Med Chem, 2017):
Active and inactive are the calls of the source. No cut-off for these calls is given here. Numbered stars: 1 amine (or outer) side, 2 acyl side, 3 side chain; on linkers, the order of the positions; unused ones are H or OH. Square brackets hold non-standard residues; d marks the D form. Peptide text beside a SMILES is read from it. * marks the point of attachment. NH(1S,2S-2-CONH2-cPent) = NC(=O)[C@H]1CCC[C@@H]1N*; ACPC(1S,2S) = N[C@H]1CCC[C@@H]1C(=O)*; X1 = O=C([C@H]1CCC[C@@H]1N[*:1])[*:2]; X2 = O=C([C@H]1CNC[C@@H]1N[*:1])[*:2]

How the values were obtained:
[1] = target: T1, Parathyroid hormone/parathyroid hormone-related peptide receptor (Homo sapiens) (UniProt Q03431); assay: Agonist activity at human PTH1 receptor expressed in human GP2.3 cells assessed as induction of cAMP after 12 to 20 mins by luciferase reporter gene assay relative to PTH(1 to 34 residues)-NH2; type: functional, cell-based
T1 sequence (whole entry): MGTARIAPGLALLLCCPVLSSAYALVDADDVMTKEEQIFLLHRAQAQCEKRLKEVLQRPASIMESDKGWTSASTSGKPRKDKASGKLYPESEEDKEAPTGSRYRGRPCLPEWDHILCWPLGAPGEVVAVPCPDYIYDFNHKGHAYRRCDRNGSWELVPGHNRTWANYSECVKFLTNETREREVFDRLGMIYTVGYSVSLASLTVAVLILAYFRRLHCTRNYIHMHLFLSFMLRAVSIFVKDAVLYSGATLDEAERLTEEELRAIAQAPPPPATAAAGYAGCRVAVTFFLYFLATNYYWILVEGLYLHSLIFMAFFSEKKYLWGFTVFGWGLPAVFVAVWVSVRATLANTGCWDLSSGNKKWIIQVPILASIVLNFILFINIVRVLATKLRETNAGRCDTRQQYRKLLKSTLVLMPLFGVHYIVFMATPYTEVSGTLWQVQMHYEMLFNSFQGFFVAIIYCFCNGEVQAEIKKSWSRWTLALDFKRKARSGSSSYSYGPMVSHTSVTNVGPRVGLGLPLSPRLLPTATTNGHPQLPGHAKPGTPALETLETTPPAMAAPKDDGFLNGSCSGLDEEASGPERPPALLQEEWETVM

[2] = target: T1, Parathyroid hormone/parathyroid hormone-related peptide receptor (Homo sapiens); assay: Agonist activity at human PTH1 receptor expressed in human GP2.3 cells assessed as induction of cAMP at 0.1 to 100 nM preincubated with protease activity quenched SGF up to 4 hrs followed by compound transfer to GP2.3 cells by luciferase reporter gene assay; type: functional, cell-based
Summary of the method: (§1)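 Control samples: simulated gastric fluid neutralized with 10× PBS, or intestinal fluid mixed with acetonitrile/TFA quench solution, before adding peptide. Gastric controls held up to 4 h. Then diluted and tested on luciferin-loaded GP2.3 cells at 100−0.1 nM final, alongside freshly prepared peptide.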

[3] = target: T1, Parathyroid hormone/parathyroid hormone-related peptide receptor (Homo sapiens); assay: Agonist activity at human PTH1 receptor expressed in human GP2.3 cells assessed as induction of cAMP at 0.1 to 100 nM preincubated with protease activity quenched SIF followed by compound transfer to GP2.3 cells by luciferase reporter gene assay; type: functional, cell-based; summary of the method: as §1
[4] = target: T1, Parathyroid hormone/parathyroid hormone-related peptide receptor (Homo sapiens); assay: Agonist activity at human PTH1 receptor expressed in human GP2.3 cells assessed as induction of cAMP at 0.1 to 100 nM preincubated with SGF for 5 secs followed by compound transfer to GP2.3 cells by luciferase reporter gene assay; type: functional, cell-based
Summary of the method: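 Quenched at set times with 10× PBS, diluted into CO2-independent medium, serially 1:10, then added to confluent GP2.3 cells (HEK293, hPTHR1 plus Glosensor cAMP reporter) preloaded 30 min with 0.5 mM D-luciferin. Final 100–0.1 nM. Luminescence read; two technical replicates; variable-slope sigmoidal fit.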

[5] = Stability in simulated gastric fluid assessed as pig pepsin-mediated proteolysis at 40 uM after 5 secs by RP-HPLC analysis; type: ADME, Sus scrofa; conditions: isolated protein, 5 s
Summary of the method: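 Proteolysis quenched by transfer into 10× PBS, pH 7.4, giving 40 μM peptide. Analysed by analytical C18 RP-HPLC, 10–60% acetonitrile/0.1% TFA over 50 min. Intact peptide quantified by integrating its peak. Duplicate reactions run concurrently, standard deviation.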

[6] = target: T1, Parathyroid hormone/parathyroid hormone-related peptide receptor (Homo sapiens); assay: Agonist activity at extracellular domain truncate human PTH1 receptor expressed in GD5 cells assessed as induction of cAMP after 12 to 20 mins by luciferase reporter gene assay; type: functional, cell-based
Summary of the method: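 HEK293-derived lines stably expressing Glosensor cAMP reporter plus full-length human PTHR1 (GP2.3) or ECD-truncated PTHR1 (GD5). Confluent monolayers preincubated at room temperature in CO2-independent medium with 0.5 mM D-luciferin until baseline stable (30 min), then varied agonist concentrations added. Maximal luminescence (12−20 min) used for sigmoidal variable-slope fits.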

[7] = target: T2, Parathyroid hormone/parathyroid hormone-related peptide receptor (Homo sapiens, UniProt Q03431); assay: Agonist activity at human PTH1 receptor expressed in human GP2.3 cells assessed as induction of cAMP after 12 to 20 mins by luciferase reporter gene assay; type: functional, cell-based; conditions: read-out: EC50
T2 sequence (Q03431 whole entry): T1 sequence (whole entry)

fold change (FC) [1]	Activity [6]	EC50 [7]	SMILES	Activity [2]	Activity [3]	Activity [4]	Stability [5]
1.6	Active	0.15 nM	CC[C@H](C)[C@H](NC(=O)[C@H](CCC(=O)O)NC(=O)[C@H](CO)NC(=O)[C@@H](NC(=O)[C@H]1CCC[C@@H]1N)C(C)C)C(=O)N[C@@H](CCC(N)=O)C(=O)N[C@@H](CC(C)C)C(=O)N[C@@H](CCSC)C(=O)N[C@@H](Cc1cnc[nH]1)C(=O)N[C@@H](CC(N)=O)C(=O)N[C@@H](CC(C)C)C(=O)NCC(=O)N[C@@H](CCCCN)C(=O)N[C@@H](Cc1cnc[nH]1)C(=O)N[C@@H](CC(C)C)C(=O)N[C@@H](CC(N)=O)C(=O)N[C@@H](CO)C(=O)N[C@@H](CCSC)C(=O)N[C@@H](CCC(=O)O)C(=O)N[C@@H](CCCNC(=N)N)C(=O)N[C@H](C(=O)N[C@@H](CCC(=O)O)C(=O)N[C@@H](Cc1c[nH]c2ccccc12)C(=O)N[C@@H](CC(C)C)C(=O)N[C@@H](CCCNC(=N)N)C(=O)N[C@@H](CCCCN)C(=O)N[C@@H](CCCCN)C(=O)N[C@@H](CC(C)C)C(=O)N[C@@H](CCC(N)=O)C(=O)N[C@@H](CC(=O)O)C(=O)N[C@H](C(=O)N[C@@H](Cc1cnc[nH]1)C(=O)N[C@@H](CC(N)=O)C(=O)N[C@@H](Cc1ccccc1)C(N)=O)C(C)C)C(C)C ({ACPC(1S,2S)}-VSEIQLMHNLGKHLNSMERVEWLRKKLQDVHNF-NH2)	–	–	–	–
8.7	–	–	CC[C@H](C)[C@H](NC(=O)[C@H](CCC(=O)O)NC(=O)[C@H](CO)NC(=O)[C@@H](NC(=O)[C@H]1CCC[C@@H]1N)C(C)C)C(=O)N[C@@H](CCC(N)=O)C(=O)N[C@H]1CCC[C@@H]1C(=O)N[C@@H](CCSC)C(=O)N[C@@H](Cc1cnc[nH]1)C(=O)N[C@@H](CC(N)=O)C(=O)N[C@@H](CC(C)C)C(=O)NCC(=O)N[C@@H](CCCCN)C(=O)N[C@H]1CCC[C@@H]1C(=O)N[C@@H](CC(C)C)C(=O)N[C@@H](CC(N)=O)C(=O)N[C@@H](CO)C(=O)N[C@H]1CCC[C@@H]1C(=O)N[C@@H](CCC(=O)O)C(=O)N[C@@H](CCCNC(=N)N)C(=O)N[C@H](C(=O)N[C@H]1CNC[C@@H]1C(=O)N[C@@H](Cc1c[nH]c2ccccc12)C(=O)N[C@@H](CC(C)C)C(=O)N[C@@H](CCCNC(=N)N)C(=O)N[C@H]1CNC[C@@H]1C(=O)N[C@@H](CCCCN)C(=O)N[C@@H](CC(C)C)C(=O)N[C@@H](CCC(N)=O)C(=O)N[C@H]1CCC[C@@H]1C(=O)N[C@H](C(=O)N[C@@H](Cc1cnc[nH]1)C(=O)N[C@@H](CC(N)=O)C(=O)N[C@H]1CCC[C@@H]1C(N)=O)C(C)C)C(C)C ({ACPC(1S,2S)}-VSEIQ[X1]MHNLGK[X1]LNS[X1]ERV[X2]WLR[X2]KLQ[X1]VHN-{NH(1S,2S-2-CONH2-cPent)})	Active	Active	–	–

SMILES	fold change (FC) [1]	Activity [6]	EC50 [7]	Activity [2]	Activity [3]	Activity [4]	Stability [5]
CC[C@H](C)[C@H](NC(=O)[C@H](CCC(=O)O)NC(=O)[C@H](CO)NC(=O)[C@@H](NC(=O)[C@@H](N)CO)C(C)C)C(=O)N[C@@H](CCC(N)=O)C(=O)N[C@@H](CC(C)C)C(=O)N[C@@H](CCSC)C(=O)N[C@@H](Cc1cnc[nH]1)C(=O)N[C@@H](CC(N)=O)C(=O)N[C@@H](CC(C)C)C(=O)NCC(=O)N[C@@H](CCCCN)C(=O)N[C@H](CC(=O)N[C@@H](CC(C)C)C(=O)N[C@@H](CC(N)=O)C(=O)N[C@@H](CO)C(=O)N[C@@H](CCSC)CC(=O)N[C@@H](CCC(=O)O)C(=O)N[C@@H](CCCNC(=N)N)C(=O)N[C@H](C(=O)N[C@@H](CCC(=O)O)CC(=O)N[C@@H](Cc1c[nH]c2ccccc12)C(=O)N[C@@H](CC(C)C)C(=O)N[C@@H](CCCNC(=N)N)C(=O)N[C@@H](CCCCN)CC(=O)N[C@@H](CCCCN)C(=O)N[C@@H](CC(C)C)C(=O)N[C@@H](CCC(N)=O)C(=O)N[C@@H](CC(=O)O)CC(=O)N[C@H](C(=O)N[C@@H](Cc1cnc[nH]1)C(=O)N[C@@H](CC(N)=O)C(=O)N[C@H](CC(N)=O)Cc1ccccc1)C(C)C)C(C)C)Cc1c[nH]c2ccccc12	2.1	–	–	Active	Active	inactive	Unstable
